Assay [1] deals with Mycobacterium tuberculosis. As to the kind of experiment: Antimycobacterial activity against Mycobacterium tuberculosis MT1K ISO-R22 mutant overexpressing ethA gene by colorimetric resazurin microtiter assay. The assay is classed as functional. Put shortly: (§1)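 Resazurin colorimetric microtiter MIC in 7H9-ADC broth with 2% DMSO at 37°C; strains carry empty pVV16 or pVVethA complementation vector; ISO tested up to 40 μg/ml, highest soluble level.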
Background: The colour change of resazurin is a common sign of viable cells or microbes.

The subject of assay [2] is Mycobacterium tuberculosis. As to the kind of experiment: Ratio of MIC for Mycobacterium tuberculosis H37Rv overexpressing ethR gene to MIC for wild-type Mycobacterium tuberculosis H37Rv expressing VV16 plasmid. The assay is classed as functional. In short, it runs like this: (§2)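 Ratio of resazurin microtiter MICs in 7H9-ADC broth for H37Rv carrying pVVethR or pVVethA versus empty pVV16; ethA strain run at 32°C, ethR at 37°C.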

In assay [3] the test system is Mycobacterium tuberculosis. The experiment in a line: microbe, parasite or virus in culture. Conditions: H37Rv ATCC 25618.
Assay [4] concerns Mycobacterium tuberculosis. As to the kind of experiment: Antimycobacterial activity against Mycobacterium tuberculosis H37Rv ATCC 25618 overexpressing ethR gene by colorimetric resazurin microtiter assay. The assay is classed as functional. In short, it runs like this: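 Resazurin colorimetric microtiter MIC in 7H9-ADC broth at 37°C, for H37Rv carrying ethR on pVV vector; ISO tested up to 40 μg/ml, the solubility limit.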

The test system of assay [5] is Mycobacterium tuberculosis. As to the kind of experiment: Ratio of MIC for wild-type Mycobacterium tuberculosis H37Rv expressing VV16 plasmid to MIC for Mycobacterium tuberculosis H37Rv overexpressing ethA gene. The assay is classed as functional. Put shortly:
as §2

Assay [6] deals with Mycobacterium tuberculosis. As to the kind of experiment: Antimycobacterial activity against Mycobacterium tuberculosis MT1K ISO-R33 mutant overexpressing ethA gene by colorimetric resazurin microtiter assay. The assay is classed as functional. Put shortly: as §1
Assay [7] relates to Mycobacterium tuberculosis. As to the kind of experiment: Antimycobacterial activity against Mycobacterium tuberculosis MT1K ISO-R22 mutant expressing VV16 plasmid by colorimetric resazurin microtiter assay. The assay is classed as functional. In short, it runs like this: as §1
For assay [8], the system named is Mycobacterium tuberculosis. As to the kind of experiment: Antimycobacterial activity against Mycobacterium tuberculosis MT1K ISO-R33 mutant expressing VV16 plasmid by colorimetric resazurin microtiter assay. The assay is classed as functional. Put shortly: as §1

The source of these data is ChEMBL document CHEMBL1137655, “Isoxyl activation is required for bacteriostatic activity against Mycobacterium tuberculosis” (2007).

Each structure is given as a SMILES string. In brackets after ≈: the same amount, converted by molar mass.

Take `CC(C)CCOc1ccc(NC(=S)Nc2ccc(OCCC(C)C)cc2)cc1` [TIOCARLIDE]: the MIC in assay [1] was 5 µg/mL (≈ 12.5 µM); in assay [3], 2.5 µg/mL (≈ 6.24 µM); in assay [4] it was more than 40 µg/mL; in assay [6], 5 µg/mL (≈ 12.5 µM); in assay [7] it was more than 40 µg/mL; in assay [8] it was more than 40 µg/mL. For the same molecule, the figures for the “fold change (FC)” value in assay [2] and in assay [5] were 8 and 2, respectively.
